Source: PMC8083113 (Journal of medicinal chemistry, 2021)
Read-outs that look alike come from different tables or passages of the source.

Legend:
[1] = molecular target: T1, STAT3 (Homo sapiens, UniProt P40763); test: Western blot of STAT3 in BxPC-3; assay type: cell-based; conditions: for effect on STAT3 expression: BxPC-3, 16 h, XD2–162 up to 5 μM, 1–6 at 0.5 μM
In short: (§1)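 BxPC-3 cells (500 × 10^3/well) are treated with the test compound (concentrations up to 5 μM) for 16 h. They are lysed at 4 °C by sonication in Tris/NaCl/Triton X-100/SDS buffer, pH 7.4, with protease and phosphatase inhibitors. Protein is measured by BCA, run on 10 or 12% gels and transferred to PVDF. Blots are probed overnight at 4 °C for STAT3/pSTAT3 (1:1000) and GAPDH (1:4000), imaged by near-infrared fluorescence, and quantified by densitometry.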

[2] = Table S4; cited from earlier work
[3] = system: BxPC-3; test: MTT cytotoxicity assay in BxPC-3; assay type: cell-based
In short: (§2)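 Cells (3000–6000/well) are seeded and left overnight, then exposed to the test compound or DMSO vehicle for 3 days. MTT (3 mg/ml) is added for 3 h at 37 °C, and the formazan is dissolved in DMSO and read at 570 nm. IC50 comes from dose-response curves from three independent experiments, reported as mean ± SD.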

[4] = system: BxPC-3; test: Colony formation assay in BxPC-3; assay type: cell-based; conditions: BxPC-3, 7–10 days
[5] = system: pSTAT3; test: Western blot of pSTAT3 in BxPC-3; assay type: cell-based; conditions: BxPC-3, 16 h treatment
In short: as §1

[6] = molecular target: GSPT1 (Homo sapiens, UniProt P15170); test: Western blot of GSPT1 in BxPC-3; assay type: cell-based
In short: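 BxPC-3 cells (500 × 10^3/well) are exposed to the test compound for 16 h and lysed by sonication at 4 °C in Tris/NaCl/Triton/SDS buffer, pH 7.4, with protease and phosphatase inhibitors. After BCA quantitation, SDS-PAGE and PVDF transfer, membranes are probed overnight at 4 °C with anti-GSPT (1:1000) and GAPDH (1:4000). Detection uses near-infrared secondaries, with densitometric quantification.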

[7] = molecular target: ZFP91 (Homo sapiens, UniProt Q96JP5+Q96SW2); test: Western blot of ZFP91 in BxPC-3; assay type: cell-based
[8] = molecular target: T1, STAT3; test: Western blot of STAT3 in OVCAR-3; assay type: cell-based; conditions: OVCAR-3, negative control incapable of binding CRBN
In short: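 OVCAR-3 cells are seeded at 500 × 10^3/well and treated with the test compound at several concentrations and times (read-out at 12 h). Lysis is by sonication at 4 °C in Tris/NaCl/Triton X-100/SDS buffer, pH 7.4, with protease and phosphatase inhibitors. After BCA quantitation, SDS-PAGE and PVDF transfer, blots are probed for STAT3 (1:1000) and GAPDH (1:4000) and imaged by near-infrared fluorescence.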

[9] = MTT assay; assay type: cell-based; conditions: Table S4
[10] = molecular target: T1, STAT3; conditions: leukemia and lymphoma cell lines; cited from earlier work
[11] = system: tumor; conditions: within two weeks; cited from earlier work
[12] = system: MIA PaCa-2; test: MTT cytotoxicity assay in MIA PaCa-2; assay type: cell-based; conditions: read-out: IC50 (μM) MIA PaCa-2, 3 days, mean ± SD
In short: as §2

[13] = Homo sapiens, BXPC-3, 72 h, read-out: IC50 (μM) BxPC-3, MTT assay, 3 days, mean ± SD
[14] = read-out: IC50 (μM) BxPC-3, MTT assay, 3 days, mean ± SD

T1 sequence (P40763 whole entry): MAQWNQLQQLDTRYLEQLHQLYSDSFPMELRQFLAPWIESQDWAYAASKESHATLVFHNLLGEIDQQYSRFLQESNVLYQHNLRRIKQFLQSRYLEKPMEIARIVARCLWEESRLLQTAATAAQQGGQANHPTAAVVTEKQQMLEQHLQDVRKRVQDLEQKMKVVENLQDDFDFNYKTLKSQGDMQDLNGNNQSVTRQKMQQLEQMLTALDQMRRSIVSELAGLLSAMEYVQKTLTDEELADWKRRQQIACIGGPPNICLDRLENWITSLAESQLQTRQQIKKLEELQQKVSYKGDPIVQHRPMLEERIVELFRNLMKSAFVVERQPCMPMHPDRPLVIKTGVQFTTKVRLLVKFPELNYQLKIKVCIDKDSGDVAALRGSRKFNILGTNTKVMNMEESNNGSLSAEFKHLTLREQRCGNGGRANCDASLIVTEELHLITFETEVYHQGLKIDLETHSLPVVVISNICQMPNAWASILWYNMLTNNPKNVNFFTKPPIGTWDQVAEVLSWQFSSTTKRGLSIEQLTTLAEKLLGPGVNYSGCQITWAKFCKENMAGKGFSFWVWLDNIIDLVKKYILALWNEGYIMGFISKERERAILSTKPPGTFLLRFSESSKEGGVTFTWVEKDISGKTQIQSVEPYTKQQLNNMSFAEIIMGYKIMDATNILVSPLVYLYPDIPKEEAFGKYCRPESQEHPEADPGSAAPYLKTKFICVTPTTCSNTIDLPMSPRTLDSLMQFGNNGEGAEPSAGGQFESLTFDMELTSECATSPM
GSPT1, sequence (Q96SW2 whole entry partner): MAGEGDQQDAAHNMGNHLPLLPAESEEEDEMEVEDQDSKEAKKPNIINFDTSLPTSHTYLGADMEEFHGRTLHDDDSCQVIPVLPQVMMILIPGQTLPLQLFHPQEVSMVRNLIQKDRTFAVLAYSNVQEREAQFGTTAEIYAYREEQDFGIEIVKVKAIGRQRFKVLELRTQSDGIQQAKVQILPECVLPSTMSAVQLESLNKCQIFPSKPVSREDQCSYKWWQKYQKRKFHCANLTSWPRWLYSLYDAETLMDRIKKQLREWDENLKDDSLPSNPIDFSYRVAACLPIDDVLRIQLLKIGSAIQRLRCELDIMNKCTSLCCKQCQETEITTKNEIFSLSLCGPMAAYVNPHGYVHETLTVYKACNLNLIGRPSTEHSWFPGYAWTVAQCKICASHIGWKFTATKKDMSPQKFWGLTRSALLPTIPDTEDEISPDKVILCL
GSPT1, sequence (Q16531 whole entry partner): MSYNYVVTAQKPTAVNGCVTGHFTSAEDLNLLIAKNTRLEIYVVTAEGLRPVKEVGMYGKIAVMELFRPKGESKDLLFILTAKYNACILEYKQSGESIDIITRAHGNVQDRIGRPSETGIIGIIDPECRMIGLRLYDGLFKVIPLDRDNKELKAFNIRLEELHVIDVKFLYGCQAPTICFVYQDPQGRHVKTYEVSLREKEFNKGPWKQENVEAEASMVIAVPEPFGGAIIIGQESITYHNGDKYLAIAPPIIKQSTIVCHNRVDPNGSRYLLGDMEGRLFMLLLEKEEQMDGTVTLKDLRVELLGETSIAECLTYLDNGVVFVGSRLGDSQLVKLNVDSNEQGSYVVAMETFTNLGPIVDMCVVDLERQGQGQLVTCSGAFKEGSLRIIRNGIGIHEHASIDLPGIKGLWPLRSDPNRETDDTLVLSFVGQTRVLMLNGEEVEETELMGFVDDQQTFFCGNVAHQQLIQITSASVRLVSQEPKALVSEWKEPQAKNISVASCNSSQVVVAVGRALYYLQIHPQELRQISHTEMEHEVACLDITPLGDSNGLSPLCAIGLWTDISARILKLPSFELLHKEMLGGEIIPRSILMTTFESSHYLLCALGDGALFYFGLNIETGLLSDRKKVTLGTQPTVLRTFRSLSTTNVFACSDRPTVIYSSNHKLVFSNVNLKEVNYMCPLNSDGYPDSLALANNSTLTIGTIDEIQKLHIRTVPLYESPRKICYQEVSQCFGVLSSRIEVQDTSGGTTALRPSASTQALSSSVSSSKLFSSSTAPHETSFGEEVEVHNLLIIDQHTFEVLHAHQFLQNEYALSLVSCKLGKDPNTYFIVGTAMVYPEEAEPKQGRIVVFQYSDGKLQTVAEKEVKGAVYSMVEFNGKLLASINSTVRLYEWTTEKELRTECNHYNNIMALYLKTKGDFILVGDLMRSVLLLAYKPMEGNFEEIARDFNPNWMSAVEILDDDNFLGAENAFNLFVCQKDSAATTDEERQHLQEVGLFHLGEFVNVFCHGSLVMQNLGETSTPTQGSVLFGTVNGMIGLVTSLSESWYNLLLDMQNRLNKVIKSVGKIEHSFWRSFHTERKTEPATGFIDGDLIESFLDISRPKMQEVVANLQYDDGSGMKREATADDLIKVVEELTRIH
GSPT1, sequence (P15170 whole entry): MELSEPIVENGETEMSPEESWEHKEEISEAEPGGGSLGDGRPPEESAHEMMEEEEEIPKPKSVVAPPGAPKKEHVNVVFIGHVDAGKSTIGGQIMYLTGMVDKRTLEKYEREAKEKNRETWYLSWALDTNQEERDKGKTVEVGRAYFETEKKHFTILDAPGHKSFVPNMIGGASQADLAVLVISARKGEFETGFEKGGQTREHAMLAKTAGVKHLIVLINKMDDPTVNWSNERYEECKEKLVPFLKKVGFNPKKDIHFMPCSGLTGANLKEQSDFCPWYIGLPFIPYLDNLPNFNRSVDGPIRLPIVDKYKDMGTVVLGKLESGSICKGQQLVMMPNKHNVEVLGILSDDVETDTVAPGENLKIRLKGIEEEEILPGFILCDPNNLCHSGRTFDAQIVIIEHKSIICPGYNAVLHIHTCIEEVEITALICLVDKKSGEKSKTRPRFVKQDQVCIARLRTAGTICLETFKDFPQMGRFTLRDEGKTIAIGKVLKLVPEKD
ZFP91, sequence (Q96JP5 whole entry): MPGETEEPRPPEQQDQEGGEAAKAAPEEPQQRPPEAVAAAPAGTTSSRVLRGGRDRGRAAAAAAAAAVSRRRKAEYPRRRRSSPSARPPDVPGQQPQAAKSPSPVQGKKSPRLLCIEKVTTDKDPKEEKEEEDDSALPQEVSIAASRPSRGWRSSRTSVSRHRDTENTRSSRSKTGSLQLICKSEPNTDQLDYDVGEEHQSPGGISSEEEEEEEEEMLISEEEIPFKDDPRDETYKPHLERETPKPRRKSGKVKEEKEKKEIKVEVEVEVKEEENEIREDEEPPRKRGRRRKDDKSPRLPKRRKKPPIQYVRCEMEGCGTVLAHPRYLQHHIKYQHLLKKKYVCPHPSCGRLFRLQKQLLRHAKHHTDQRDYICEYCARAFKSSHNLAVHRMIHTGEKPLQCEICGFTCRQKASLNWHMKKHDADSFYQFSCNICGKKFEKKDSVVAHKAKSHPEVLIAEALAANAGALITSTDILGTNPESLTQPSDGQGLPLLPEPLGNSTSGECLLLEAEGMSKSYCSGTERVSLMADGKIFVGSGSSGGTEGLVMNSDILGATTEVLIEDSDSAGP
ZFP91, sequence (Q96SW2 whole entry): as the sequence (Q96SW2 whole entry partner) above
ZFP91, sequence (Q16531 whole entry partner): as the sequence (Q16531 whole entry partner) above

O=C(NCCN1CCCCC1)c1cc2c(o1)C(=O)c1ccccc1C2=O [1–6, reference compound]
effect on STAT3 expression [1]: did not have any effect | greater cytotoxicity than napabucasin [2]: > 10 fold

O=C1CCC(N2C(=O)c3cccc(NCCCC4CCN(CCNC(=O)c5cc6c(o5)C(=O)c5ccccc5C6=O)CC4)c3C2=O)C(=O)N1 (stereo not shown) [3–6c, N-(2-(4-(3-((2-(2,6-dioxopiperidin-3-yl)-1,3-dioxoisoindolin-4-yl)amino)propyl)piperidin-1-yl)ethyl)-4,9-dioxo-4,9-dihydronaphtho[2,3-b]furan-2-carboxamide]
IC50 [3, 13]: < 1 µM

O=C1CCC(N2C(=O)c3cccc(NCCCCCC4CCN(CCNC(=O)c5cc6c(o5)C(=O)c5ccccc5C6=O)CC4)c3C2=O)C(=O)N1 (stereo not shown) [3–6d, N-(2-(4-(5-((2-(2,6-dioxopiperidin-3-yl)-1,3-dioxoisoindolin-4-yl)amino)pentyl)piperidin-1-yl)ethyl)-4,9-dioxo-4,9-dihydronaphtho[2,3-b]furan-2-carboxamide]
inhibition of colony formation [4]: greater inhibitory activity than napabucasin | concentration at which a decrease in pSTAT3 level was achieved [5]: 1 μM | GSPT1 protein level [6]: did not degrade | IC50 [3, 13]: < 1 µM | concentration at which a decrease in STAT3 protein expression was observed ([1]; BxPC-3, 16 h treatment): 5 µM | ZFP91 expression at the earlier time point ([7]; BxPC-3, 4 h): no effect

O=C1CCC(N2C(=O)c3cccc(OCCCCNC(=O)c4cc5c(o4)C(=O)c4ccccc4C5=O)c3C2=O)C(=O)N1 (stereo not shown) [5–5a, N-(4-((2-(2,6-dioxopiperidin-3-yl)-1,3-dioxoisoindolin-4-yl)oxy)butyl)-4,9-dioxo-4,9-dihydronaphtho[2,3-b]furan-2-carboxamide]
fold more potent than 5–5b ([3]; cytotoxicity IC50): ~2 fold

O=C(NCCOCCOCCNc1cccc2c1C(=O)N(C1CCCNC1=O)C2=O)c1cc2c(o1)C(=O)c1ccccc1C2=O (stereo not shown) [10–5, N-(2-(2-(2-((1,3-dioxo-2-(2-oxopiperidin-3-yl)isoindolin-4-yl)amino)ethoxy)ethoxy)ethyl)-4,9-dioxo-4,9-dihydronaphtho[2,3-b]furan-2-carboxamide]
activity on STAT3 expression compared with XD97 [8]: comparable activity to XD97

CN1C(=O)CCC(N2C(=O)c3cccc(NCCCCCC4CCN(CCNC(=O)c5cc6c(o5)C(=O)c5ccccc5C6=O)CC4)c3C2=O)C1=O (stereo not shown) [11–7, N-(2-(4-(5-((2-(1-methyl-2,6-dioxopiperidin-3-yl)-1,3-dioxoisoindolin-4-yl)amino)pentyl)piperidin-1-yl)ethyl)-4,9-dioxo-4,9-dihydronaphtho[2,3-b]furan-2-carboxamide]
concentration at which a decrease in pSTAT3 level was achieved [5]: 5 μM | effect on STAT3 expression [1]: did not have any effect

CC(=O)c1cc2c(o1)C(=O)c1ccccc1C2=O [NP, 2-acetylbenzo[f][1]benzofuran-4,9-dione, reference compound]
GSPT1 protein level [6]: not affected | ZFP91 protein level ([7]; BxPC-3, 16 h, up to 3 μM): no effect

Nc1cccc2c1C(=O)N(C1CCC(=O)NC1=O)C2=O (stereo not shown) [Pomalidomide]
no cytotoxicity in the MTT assay up to [9]: > 30 µM

NC(=O)CC[C@H](NC(=O)[C@@H]1CC[C@@H]2CCN(C(=O)CCCCCC#Cc3cccc4c3CN(C3CCC(=O)NC3=O)C4=O)C[C@H](NC(=O)c3cc4cc(C(F)(F)P(=O)(O)O)ccc4[nH]3)C(=O)N21)C(=O)NC(c1ccccc1)c1ccccc1 (stereo partly shown) [SD-36]
DC50 values for STAT3 degradation (in words) [10]: nanomolar | tumor response [11]: complete tumor regression

N-(2-(2-(2-((2-(2,6-dioxopiperidin-3-yl)-1,3-dioxoisoindolin-5-yl)amino)ethoxy)ethoxy)ethyl)-4,9-dioxo-4,9-dihydronaphtho[2,3-b]furan-2-carboxamide [6–6c]
IC50 [3, 14]: 23.8 ± 3.9 µM | IC50 [12]: 10.5 ± 3 µM

N-(5-(2-(2,6-dioxopiperidin-3-yl)-1-oxoisoindolin-4-yl)pentyl)-4,9-dioxo-4,9-dihydronaphtho[2,3-b]furan-2-carboxamide [8–1]
IC50 [3, 14]: 13.8 ± 7.7 µM | IC50 [12]: 6.4 ± 3.4 µM
